Test results from ChEMBL document CHEMBL4043077, “Revisiting Previously Investigated Plants: A Molecular Networking-Based Study of Geissospermum laeve” (J Nat Prod, 2017).
Calls of active or inactive are those of the source. No cut-off for these calls is given here.

Legend:
[1] = test system: Leishmania donovani; experiment: Antiparasitic activity against Leishmania donovani LV9 […] amastigotes infected in mouse RAW264.7 cells assessed induction of parasite cell morphological alteration at 6.25 uM incubated for 72 hrs by microscopy; assay type: functional, cell-based
Outline: (§1)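 RAW 264.7 macrophages infected with L. donovani LV9 amastigotes were incubated with compound for 72 h, then examined under the microscope for morphological alteration of the infected cells.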

[2] = test system: Leishmania donovani; experiment: Antiparasitic activity against Leishmania donovani LV9 […] amastigotes infected in mouse RAW264.7 cells incubated for 48 hrs by Sybr Green I dye based assay; assay type: functional, cell-based; conditions: LV9, RAW264.7, 48 h
Outline: (§2)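 Mean ± standard error of three independent in vitro experiments. Reference drugs: miltefosine for L. donovani LV9, tested on axenic amastigotes and on amastigotes inside RAW 264.7 macrophages; paclitaxel for MRC-5, a human fetal lung fibroblast line.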

[3] = test system: MRC5; experiment: Cytotoxic activity against human MRC5 cells incubated for 72 hrs by resazurin dye based spectrophotometry; assay type: cell-based; conditions: MRC5, 72 h; outline: as §2
[4] = test system: Leishmania donovani; experiment: Antiparasitic activity against Leishmania donovani LV9 axenic amastigotes incubated for 72 hrs by resazurin dye based assay; assay type: functional; conditions: LV9, 72 h; outline: as §2
[5] = test system: Plasmodium falciparum; experiment: Antiparasitic activity against chloroquine-resistant Plasmodium falciparum FcB1/Columbia infected in human erythrocytes assessed as reduction in [3H]-hypoxanthine incorporation incubated for 24 hrs assay by liquid scintillation spectrometry; assay type: functional, cell-based
Outline: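 In vitro test of purified alkaloids against the FcB1 strain. Values are the mean ± standard error of three independent experiments.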

[6] = test system: Leishmania donovani; experiment: Antiparasitic activity against Leishmania donovani LV9 […] amastigotes infected in mouse RAW264.7 cells assessed induction of parasite cell morphological alteration at 50 uM incubated for 72 hrs by microscopy; assay type: functional, cell-based; outline: as §1
[7] = test system: Leishmania donovani; experiment: Antiparasitic activity against Leishmania donovani LV9 […] amastigotes infected in mouse RAW264.7 cells assessed induction of parasite cell morphological alteration at 100 uM incubated for 72 hrs by microscopy; assay type: functional, cell-based; outline: as §1
[8] = test system: Leishmania donovani; experiment: Antiparasitic activity against Leishmania donovani LV9 […] amastigotes infected in mouse RAW264.7 cells assessed induction of parasite cell morphological alteration at 12.5 uM incubated for 72 hrs by microscopy; assay type: functional, cell-based; outline: as §1

In the case of `C/C=C1\C[C@H]2[C@@H]([C@@H]3OC[C@H]4[C@H]5C[C@@H]6N(CC[C@@]67c6ccccc6N3[C@@H]47)C[C@H]5CC)[C@@H]3Cc4c([nH]c5ccccc45)[C@H]2N3C1`, the Activity [1] is reported as “Active”, the IC50 [2] is reported as 4.5 µM and the IC50 [3] is reported as 0.022 µM. It also gave an IC50 [4] of 9.4 µM and an IC50 [5] of 1.9 µM.

For `C/C=C1/C[n+]2ccc3c([nH]c4ccccc43)c2C[C@@H]1[C@@H](C(=O)OC)[C@@H]1OC[C@H]2[C@H]3C[C@@H]4N(CC[C@@]45c4ccccc4N1[C@@H]25)C[C@H]3CC`, the Activity [6] was “Active”, the IC50 [2] was 57.8 µM and the IC50 [3] was 3 µM. The IC50 [4] was 51.8 µM and the IC50 [5] was 2.9 µM.

`CC(=O)O[C@H]1C(=O)[C@@]2(C)[C@H]([C@H](OC(=O)c3ccccc3)[C@]3(O)C[C@H](OC(=O)[C@H](O)[C@@H](NC(=O)c4ccccc4)c4ccccc4)C(C)=C1C3(C)C)[C@]1(OC(C)=O)CO[C@@H]1C[C@@H]2O` [PACLITAXEL] was tested, and the IC50 [3] was 0.00052 µM.

With `CCC1=C(CC(=O)OC)[C@@](OC)(c2nccc3c2[nH]c2ccccc23)OC1=O` the IC50 [2] was 59.6 µM, the IC50 [3] was over 50 µM and the Activity [7] was “inactive”. The IC50 [4] was over 100 µM and the IC50 [5] was 56 µM.

`CC[C@@]12CCCN3C(=O)C=C(c4ccccc4NC(=O)CC1)[C@]32O` was tested, and the IC50 [2] was 25 µM, the IC50 [3] was over 50 µM and the Activity [7] was “inactive”. For the same molecule, the IC50 [4] was over 100 µM and the IC50 [5] was over 100 µM.

For `CCC1=C(CC(=O)OC)[C@@](O)(c2nccc3c2[nH]c2ccccc23)OC1=O`, the IC50 [2] was 25.7 µM, the IC50 [3] was over 50 µM and the Activity [7] was “inactive”. It also gave an IC50 [4] of over 100 µM and an IC50 [5] of 74.2 µM.

In the case of `CCCCCCCCCCCCCCCCOP(=O)([O-])OCC[N+](C)(C)C` [MILTEFOSINE], the Activity [8] is reported as “Active”, the IC50 [2] is reported as 5.2 µM and the IC50 [4] is reported as 1.4 µM.
